Measured values from PMC3082041 (Cancer Chemotherapy and Pharmacology, 2010).

How the values were obtained:
[1] = Urinary excretion of TSU-68; type: in vivo, human (Japanese patients); conditions: any dose level
In short: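 Dosing was once daily on days 1 and 29 and bid on days 2–28. Drug measured by validated HPLC-UV (LLOQ 0.1 μg/mL). Excretion expressed as percentage of dose.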

[2] = system: tumor xenograft explants; conditions: athymic mice, many types of tumor; cited from earlier work
[3] = system: plasma VEGF, E-selectin, tPA, VCAM-1, PAI-1, urine VEGF; assay: Angiogenesis-related biomarkers in plasma and urine; type: in vivo, human (Japanese patients); conditions: 14 patients

## Cc1[nH]c(/C=C2\C(=O)Nc3ccccc32)c(C)c1CCC(=O)O [TSU-68, (Z)-3-[2,4-dimethyl-5-(2-oxo-1,2-dihydro-indol-3-ylidenemethyl)-1H-pyrrol-3-yl]-propionic acid]
[1]
  Urinary excretion of TSU-68: below 1 % of dose
[2]
  antitumor activity against tumor xenograft explants: significant antitumor activity
[3]
  change of plasma VEGF, E-selectin, tPA and VCAM-1: not changed substantially
[3]; average
  PAI-1, increase over the baseline: more than 20%
  urine VEGF, increase over the baseline: more than 20%
[3]; baseline 24.3 ± 6.7 ng/ml
  PAI-1, average after treatment: 29.5 ± 11.3 ng/mL
[3]; baseline 96.6 ± 62.4 pg/ml
  urine VEGF, average after treatment: 132.1 ± 93.6 pg/mL
